Measured values as given in ChEMBL document CHEMBL4364279, “Design, synthesis, in-silico and biological evaluation of novel chalcone-O-carbamate derivatives as multifunctional agents for the treatment of Alzheimer's disease” (Eur J Med Chem, 2019).
pIC50: −log10 of the molar value. Active and inactive are the calls of the source. The calls are words filed in the database; no cut-off is given here.

How the values were obtained:
[1] = biological target: Acetylcholinesterase (AChE) (Electrophorus electricus, UniProt O42275); experiment: Inhibition of electric eel AChE at 25 uM using acetylthiocholine iodide as substrate incubated for 15 mins by Ellman's method relative to control; settings: electric eel acetylcholinesterase (isolated enzyme), probe acetylthiocholine iodide
Sequence of Acetylcholinesterase (AChE) (O42275 whole entry): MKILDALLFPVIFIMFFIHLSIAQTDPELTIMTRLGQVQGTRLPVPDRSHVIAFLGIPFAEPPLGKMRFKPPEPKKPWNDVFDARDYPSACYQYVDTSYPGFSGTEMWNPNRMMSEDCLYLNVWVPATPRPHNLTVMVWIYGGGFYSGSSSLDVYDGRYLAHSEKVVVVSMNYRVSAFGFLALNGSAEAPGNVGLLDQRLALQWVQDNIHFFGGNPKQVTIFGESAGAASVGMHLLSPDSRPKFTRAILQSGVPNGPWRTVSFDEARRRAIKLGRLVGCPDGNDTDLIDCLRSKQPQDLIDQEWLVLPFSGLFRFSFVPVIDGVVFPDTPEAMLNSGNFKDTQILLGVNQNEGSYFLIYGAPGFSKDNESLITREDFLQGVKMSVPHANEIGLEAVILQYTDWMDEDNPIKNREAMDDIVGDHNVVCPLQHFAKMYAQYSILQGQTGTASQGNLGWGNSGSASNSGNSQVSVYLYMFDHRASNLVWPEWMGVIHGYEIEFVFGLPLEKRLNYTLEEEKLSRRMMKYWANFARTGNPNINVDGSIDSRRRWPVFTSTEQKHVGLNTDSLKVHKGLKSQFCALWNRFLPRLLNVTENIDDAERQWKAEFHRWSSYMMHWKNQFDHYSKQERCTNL

Cholinesterase = Cholinesterase (Equus caballus, UniProt P81908); experiment: Inhibition of equine serum BuChE using S-butyrylthiocholine iodide as susbtrate preincubated for 6 mins followed by substrate addition measured up to 3 mins by Ellman's method
Sequence of Cholinesterase (P81908 whole entry): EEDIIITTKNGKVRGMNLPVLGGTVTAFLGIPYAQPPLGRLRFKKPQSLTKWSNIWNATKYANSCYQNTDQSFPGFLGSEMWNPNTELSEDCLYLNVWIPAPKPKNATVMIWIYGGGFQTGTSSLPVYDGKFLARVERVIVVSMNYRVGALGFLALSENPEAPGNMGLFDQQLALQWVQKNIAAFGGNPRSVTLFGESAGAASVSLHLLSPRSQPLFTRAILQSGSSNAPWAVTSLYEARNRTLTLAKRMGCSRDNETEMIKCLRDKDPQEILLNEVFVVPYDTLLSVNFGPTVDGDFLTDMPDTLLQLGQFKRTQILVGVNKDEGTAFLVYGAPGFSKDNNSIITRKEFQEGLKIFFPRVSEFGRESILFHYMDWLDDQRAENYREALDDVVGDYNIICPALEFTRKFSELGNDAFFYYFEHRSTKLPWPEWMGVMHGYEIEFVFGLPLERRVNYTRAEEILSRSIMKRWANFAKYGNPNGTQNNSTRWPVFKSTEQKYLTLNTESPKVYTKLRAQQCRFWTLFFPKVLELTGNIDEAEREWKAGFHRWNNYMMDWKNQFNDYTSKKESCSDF

[2] = Antioxidant activity assessed as trolox equivalents of AAPH radical scavenging activity preincubated for 15 mins followed by AAPH addition and measured every minute for 90 mins by ORAC-FL assay; type: functional
[3] = biological target: T1, Amine oxidase [flavin-containing] B (Homo sapiens, UniProt P27338); experiment: biochemical; type: cell-based
T1 sequence (P27338 whole entry): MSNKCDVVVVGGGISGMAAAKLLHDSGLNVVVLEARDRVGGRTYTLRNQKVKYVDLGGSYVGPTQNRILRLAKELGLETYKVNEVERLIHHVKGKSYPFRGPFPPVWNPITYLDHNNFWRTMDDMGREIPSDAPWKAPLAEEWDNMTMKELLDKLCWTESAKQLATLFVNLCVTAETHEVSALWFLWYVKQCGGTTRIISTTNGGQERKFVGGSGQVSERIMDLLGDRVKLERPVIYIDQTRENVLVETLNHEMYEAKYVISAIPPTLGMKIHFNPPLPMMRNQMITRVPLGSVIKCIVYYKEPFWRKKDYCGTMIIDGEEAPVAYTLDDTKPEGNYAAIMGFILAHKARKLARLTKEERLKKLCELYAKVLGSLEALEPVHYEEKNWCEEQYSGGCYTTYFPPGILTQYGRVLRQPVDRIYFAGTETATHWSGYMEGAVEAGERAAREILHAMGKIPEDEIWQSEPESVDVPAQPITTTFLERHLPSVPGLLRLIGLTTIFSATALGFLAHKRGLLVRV

[4] = biological target: T2, Amine oxidase [flavin-containing] A (Homo sapiens, UniProt P21397); experiment: Inhibition of recombinant human MAO-A expressed in baculovirus infected BTI insect cells at 12.5 uM using kynuramine as substrate measured after 30 mins by fluorescence based assay relative to control; settings: 0.5 h
T2 sequence (P21397 whole entry): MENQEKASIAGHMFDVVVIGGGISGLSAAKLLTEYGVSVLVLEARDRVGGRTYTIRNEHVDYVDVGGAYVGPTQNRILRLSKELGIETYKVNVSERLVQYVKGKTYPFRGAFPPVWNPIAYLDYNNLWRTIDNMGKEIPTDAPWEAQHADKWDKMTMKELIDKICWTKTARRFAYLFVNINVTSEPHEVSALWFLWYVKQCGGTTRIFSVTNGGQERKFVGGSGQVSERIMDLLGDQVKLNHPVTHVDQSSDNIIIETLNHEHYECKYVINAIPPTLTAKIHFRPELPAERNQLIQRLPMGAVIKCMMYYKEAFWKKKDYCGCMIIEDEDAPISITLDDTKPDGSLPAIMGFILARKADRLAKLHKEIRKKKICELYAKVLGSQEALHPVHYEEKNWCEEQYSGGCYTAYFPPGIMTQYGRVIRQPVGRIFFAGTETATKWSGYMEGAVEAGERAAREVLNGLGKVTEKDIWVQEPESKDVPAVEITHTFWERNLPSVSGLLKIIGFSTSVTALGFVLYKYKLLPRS

[5] = biological target: Amyloid-beta precursor protein (Homo sapiens) (UniProt P05067); experiment: Inhibition of self-induced amyloid beta (1 to 42) (unknown origin) aggregation at 25 uM after 24 hrs by thioflavin-T based fluorescence assay relative to control
Sequence of Amyloid-beta precursor protein (Homo sapiens) (P05067 whole entry, the tested form may be a part): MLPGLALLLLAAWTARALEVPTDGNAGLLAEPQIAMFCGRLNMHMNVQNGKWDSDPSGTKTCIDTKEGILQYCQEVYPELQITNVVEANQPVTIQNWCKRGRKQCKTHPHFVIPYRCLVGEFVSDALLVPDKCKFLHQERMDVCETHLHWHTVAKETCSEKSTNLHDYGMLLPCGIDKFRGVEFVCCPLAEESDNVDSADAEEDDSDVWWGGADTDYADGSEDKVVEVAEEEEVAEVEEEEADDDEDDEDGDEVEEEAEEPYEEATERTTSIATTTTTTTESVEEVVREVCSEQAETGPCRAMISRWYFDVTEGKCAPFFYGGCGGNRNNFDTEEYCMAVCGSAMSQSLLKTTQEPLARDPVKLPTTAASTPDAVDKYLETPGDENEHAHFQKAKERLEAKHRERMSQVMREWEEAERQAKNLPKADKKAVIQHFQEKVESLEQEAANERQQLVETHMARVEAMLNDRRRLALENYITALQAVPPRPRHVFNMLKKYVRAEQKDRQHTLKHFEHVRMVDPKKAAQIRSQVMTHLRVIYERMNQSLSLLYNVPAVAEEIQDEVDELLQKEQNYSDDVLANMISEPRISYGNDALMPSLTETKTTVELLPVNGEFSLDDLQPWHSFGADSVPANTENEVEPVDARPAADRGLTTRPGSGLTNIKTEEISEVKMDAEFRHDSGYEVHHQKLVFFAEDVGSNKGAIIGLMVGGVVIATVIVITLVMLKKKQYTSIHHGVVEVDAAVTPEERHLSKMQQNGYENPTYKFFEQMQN

[6] = Inhibition of Cu2+-induced amyloid beta (1 to 42 residues) (unknown origin) aggregation at 25 uM after 24 hrs by thioflavin-T based fluorescence assay relative to control
Outline: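 Aβ1-42 (25 µM) and Cu2+ (25 µM) incubated at 37 °C for 24 h with or without compound (25 µM). ThT (5 µM in 50 mM glycine-NaOH, pH 8.5) then added; fluorescence read at ex 446/em 490 nm. Inhibition = (1−IFi/IFc)×100 after background subtraction. Three independent experiments.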

[7] = Disaggregation of Cu2+ induced preformed fibrils of amyloid beta (1 to 42) (unknown origin) at 25 uM preincubated with Cu2+ for 24 hrs followed by compound addition and measured after 24 hrs by thioflavin-T based fluorescence assay relative to control
Outline: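 Aβ1-42 (25 µM) and Cu2+ (25 µM) preincubated at 37 °C for 24 h, then compound (25 µM) added and incubated a further 24 h at 37 °C. ThT (5 µM in 50 mM glycine-NaOH, pH 8.5) added; fluorescence at ex 446/em 490 nm, background subtracted, % vs no-compound control. Three independent experiments.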

[8] = biological target: Cholinesterase (Equus caballus) (UniProt P81908); experiment: Inhibition of equine serum BuChE at 25 uM using S-butyrylthiocholine iodide as susbtrate preincubated for 6 mins followed by substrate addition measured up to 3 mins by Ellman's method
Sequence of Cholinesterase (Equus caballus) (P81908 whole entry): as the sequence (P81908 whole entry) above

[9] = biological target: Cholinesterase (Equus caballus) (UniProt P81908); experiment: Reversible inhibition of equine serum BuChE assessed as enzyme activity at 0.1 times IC50 using butyrylthiocholine iodide as substrate by Ellman's method relative to control; design: scale not given: the % may be the effect or the level left
Outline: (§1)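 Reversibility tested by recovery of equine serum BuChE activity after dilution of inhibitor, with activity monitored over time up to 240 min by the Ellman method (DTNB read at 412 nm). Activity expressed relative to untreated control. Three independent experiments.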

[10] = biological target: Cholinesterase (Equus caballus) (UniProt P81908); experiment: Reversible inhibition of equine serum BuChE assessed as enzyme activity at 0.1 times IC50 using butyrylthiocholine iodide as substrate measured at 120 mins by Ellman's method relative to control; design: scale not given: the % may be the effect or the level left; outline: as §1
[11] = biological target: Cholinesterase (Equus caballus) (UniProt P81908); experiment: Reversible inhibition of equine serum BuChE assessed as enzyme activity at IC50 using butyrylthiocholine iodide as substrate by Ellman's method relative to control; design: scale not given: the % may be the effect or the level left
Mus musculus [12] = experiment: Effect on total arm entries in Kunming mouse model of scopolamine-induced cognitive impairment in at 6 mg/kg, ig pretreated for 30 min followed by scopolamine challenge and measured after 30 mins by Y-maze test; type: ADME, organism-based; settings: in vivo, po, 0.5 h
Mus musculus [13] = experiment: Reversal of scopolamine-induced memory cognitive memory impairment in Kunming mouse assessed as change in spontaneous alteration behavior at 6 mg/kg, ig pretreated for 30 mins followed by scopolamine challenge and after 30 mins by Y-maze test (reference value: 45.6%); type: functional
[14] = Metal chelating activity of the compound assessed as formation of Fe2+-compound complex at 37.5 uM after 30 mins by UV-vis absorption spectra analysis
Outline: (§2)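 Metal binding examined by plate-reader absorbance scan using CuCl2, ZnCl2, AlCl3, FeSO4, CuCl and Fe(NO3)3 as metal sources.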

[15] = Metal chelating activity of the compound assessed as formation of Zn2+-compound complex at 37.5 uM after 30 mins by UV-vis absorption spectra analysis; outline: as §2
[16] = Metal chelating activity of the compound assessed as formation of Cu2+-compound complex at 37.5 uM after 30 mins by UV-vis absorption spectra analysis; outline: as §2
PC-12 [17] = experiment: Neuroprotective activity against H2O2-induced cell death in rat PC12 cells assessed as cell viability at 10 uM pretreated for 2 hrs followed by H2O2 addition measured after 30 mins by MTT assay (reference value: 49.6%); type: functional; settings: read-out: Activity
PC-12 [18] = experiment: Neuroprotective activity against H2O2-induced cell death in rat PC12 cells assessed as cell viability at 1 uM pretreated for 2 hrs followed by H2O2 addition measured after 30 mins by MTT assay (reference value: 49.6%); type: functional; settings: read-out: Activity
[19] = Metal chelating activity of the compound assessed as formation of Al3+-compound complex at 37.5 uM after 30 mins by UV-vis absorption spectra analysis; outline: as §2
in vitro = settings: PAMPA, pH 7.4

SMILES	inhibition at 0.25 h, 25 µM [1]	pIC50 (Cholinesterase)	Activity [2]	pIC50 [3]	inhibition at 12.5 µM [4]	inhibition [5]	further results
CN(C)C(=O)Oc1cccc(/C=C/C(=O)c2ccccc2O)c1	28.8%	5.60	1.1 µMequiv/µM	6.10	19.9%	60.2%	–
O=C(/C=C/c1cccc(OC(=O)N2CCOCC2)c1)c1ccccc1OC(=O)N1CCOCC1	20.8%	5.70	0.32 µMequiv/µM	5.28	20.9%	49.2%	–
O=C(/C=C/c1cccc(OC(=O)N(c2ccccc2)c2ccccc2)c1)c1ccccc1O	18.9%	4.25	1.1 µMequiv/µM	5.31	18.2%	–	–
CON(C)C(=O)Oc1cccc(/C=C/C(=O)c2ccccc2OC(=O)N(C)OC)c1	45.4%	5.82	0.32 µMequiv/µM	5.34	10.3%	49.9%	–
COc1cc(/C=C/C(=O)CC(=O)/C=C/c2ccc(O)c(OC)c2)ccc1O	–	–	–	–	–	–	inhibition [6]: 73.4%; Activity [7]: 58.2%
CON(C)C(=O)Oc1cccc(/C=C/C(=O)c2ccccc2O)c1	30.4%	5.49	1.2 µMequiv/µM	5.59	33.8%	61.4%	–
O=C(/C=C/c1cccc(O)c1)c1ccccc1O	23.3%	–	2.6 µMequiv/µM	5.96	28.1%	70.6%	inhibition [8]: 28.9%
O=C(/C=C/c1cccc(OC(=O)N(c2ccccc2)c2ccccc2)c1)c1ccccc1OC(=O)N(c1ccccc1)c1ccccc1	27.1%	4.37	0.33 µMequiv/µM	5.20	18.2%	–	–
O=C(/C=C/c1cccc(OC(=O)N2CCOCC2)c1)c1ccccc1O	24.3%	5.29	1.2 µMequiv/µM	5.51	17.4%	–	–
CCN(CC)C(=O)Oc1cccc(/C=C/C(=O)c2ccccc2OC(=O)N(CC)CC)c1	21.9%	5.51	0.31 µMequiv/µM	5.48	21.1%	51.5%	–
CCN(C)C(=O)Oc1cccc([C@H](C)N(C)C)c1 [RIVASTIGMINE]	–	–	–	–	–	–	Activity [9]: 46.9%; Activity [10]: 71.6%; Activity [11]: 49.8%; Activity (Mus musculus [12]): Non-Toxic; Activity (Mus musculus [13]): 65.3%
CCN(C)C(=O)Oc1cccc(/C=C/C(=O)c2ccccc2OC(=O)N(C)CC)c1	35.4%	5.92	0.35 µMequiv/µM	5.43	28.4%	53.1%	Activity [9]: 50.7%; Activity [10]: 70.9%; Activity [11]: 49.7%; Activity [14]: inactive; Activity [15]: inactive; Activity [16]: inactive; viability at 10 µM (PC-12 [17]): 63.2%; viability at 1 µM (PC-12 [18]): 53.7%; Activity [19]: inactive; Papp at 100 ug/ml (in vitro): 23.1 ×10⁻⁶ cm/s
CN(C)C(=O)Oc1cccc(/C=C/C(=O)c2ccccc2OC(=O)N(C)C)c1	11.7%	5.35	0.32 µMequiv/µM	5.54	18.9%	–	–
CCN(CC)C(=O)Oc1cccc(/C=C/C(=O)c2ccccc2O)c1	16.9%	5.32	1.3 µMequiv/µM	5.74	38.1%	–	–
COc1cc2c(cc1OC)C(=O)C(CC1CCN(Cc3ccccc3)CC1)C2 (stereo unspecified)	–	–	–	–	–	–	Activity [10]: 104%; Activity [11]: 54.1%
